Test results reported in PMC2606940 (The Journal of General Physiology, 2009).
Substitutions are numbered along the chain they refer to. Like-named read-outs stand apart in the source and are kept apart here.

Assays:
[1] = target: T1, CLC-0 E166C/K519E mutant (E127/K519E) (Torpedo marmorata, UniProt P21564, C212S/E166C/K519E); format: cell-based
T1 sequence (P21564 1-805 E166C/C212S/K519E): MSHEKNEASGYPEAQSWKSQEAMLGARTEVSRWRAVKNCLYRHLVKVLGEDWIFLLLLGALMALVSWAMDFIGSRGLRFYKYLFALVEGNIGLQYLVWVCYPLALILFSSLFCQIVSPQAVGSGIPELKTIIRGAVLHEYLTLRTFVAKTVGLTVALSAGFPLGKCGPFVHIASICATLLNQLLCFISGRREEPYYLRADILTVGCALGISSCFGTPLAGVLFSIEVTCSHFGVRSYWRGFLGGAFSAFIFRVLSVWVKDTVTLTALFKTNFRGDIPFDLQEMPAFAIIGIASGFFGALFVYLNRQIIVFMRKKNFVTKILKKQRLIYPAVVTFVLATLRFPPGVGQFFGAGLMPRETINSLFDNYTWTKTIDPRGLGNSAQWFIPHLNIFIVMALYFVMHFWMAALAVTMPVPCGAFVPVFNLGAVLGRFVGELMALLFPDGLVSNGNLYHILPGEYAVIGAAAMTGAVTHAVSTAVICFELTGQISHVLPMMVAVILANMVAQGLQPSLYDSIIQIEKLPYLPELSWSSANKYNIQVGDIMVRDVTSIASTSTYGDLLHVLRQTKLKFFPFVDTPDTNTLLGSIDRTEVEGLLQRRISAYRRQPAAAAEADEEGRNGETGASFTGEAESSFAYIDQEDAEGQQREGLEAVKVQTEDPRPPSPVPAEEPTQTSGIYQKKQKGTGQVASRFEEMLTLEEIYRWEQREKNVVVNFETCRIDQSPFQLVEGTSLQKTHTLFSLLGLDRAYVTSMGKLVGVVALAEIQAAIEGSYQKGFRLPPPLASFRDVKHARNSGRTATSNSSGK
How it was run: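 CLC-0 mutants in the C212S background were transfected into HEK293 cells with lipofectamine and recorded 1–3 d later as excised inside-out patches. Both sides held 130 mM NaCl, 5 mM MgCl2, 10 mM HEPES and 1 mM EGTA, pH 7.4. CPA was perfused continuously onto the cytoplasmic face. Steady-state current over the last 10 ms was normalized to bracketing blocker-free controls and fitted to a Langmuir function for K1/2. Values are mean ± SEM of ~4–6 patches.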

CLC-0 E166A mutant = target: T2, CLC-0 E166A mutant (Torpedo marmorata, UniProt P21564, C212S/E166A); test: Single-channel recordings, channels expressed in Xenopus oocytes; format: cell-based; conditions: 0.1 mM CPA cytoplasmic side; −100 mV
T2 sequence (P21564 1-805 E166A/C212S): T1 sequence (P21564 1-805 E166C/C212S/K519E) with C166A, E519K
How it was run: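 Single channels were expressed in Xenopus oocytes from cRNA made from a pBluescript construct. Currents were recorded at −100 mV with cytoplasmic CPA at 100 μM, filtered at 200 Hz (four-pole Bessel) and digitized at 1 kHz. Average dwell time of nonconducting events was analysed from the single-channel traces.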

What does the source list for `O=C(O)COc1ccc(Cl)cc1` [CPA, p-chlorophenoxy acetate]?
IC50 ([1]; read-out: Apparent affinity (K1/2), −40 mV): 730 ± 59 µM; IC50 ([1]; read-out: Apparent affinity (K1/2), −60 mV): 516 ± 46 µM; IC50 ([1]; read-out: Apparent affinity (K1/2), −80 mV): 377 ± 39 µM; IC50 ([1]; read-out: Apparent affinity (K1/2), −100 mV): 277 ± 37 µM; IC50 ([1]; read-out: Apparent affinity (K1/2), −120 mV): 203 ± 34 µM; IC50 ([1]; read-out: Apparent affinity (K1/2), −140 mV): 158 ± 31 µM; IC50 ([1]; read-out: Apparent affinity (K1/2), −160 mV): 115 ± 25 µM; IC50 ([1]; read-out: K1/2, −140 mV (Fig. 6)): ~160 µM; apparent kon ([1]; −160 mV): 110000 M⁻¹ s⁻¹; averaged time of nonconducting (blocked) events (CLC-0 E166A mutant): ~55 ms
